Assay results published in ChEMBL document CHEMBL3297654, “Synthesis, antimicrobial and cytotoxic activities, and structure-activity relationships of gypsogenin derivatives against human cancer cells” (Eur J Med Chem, 2014).
Active and inactive are the calls of the source. No cut-off for these calls is given here.

How the values were obtained:
Proteus vulgaris = test: Antimicrobial activity against Proteus vulgaris ATCC 33420 assessed as zone of inhibition at 10 mg by disk diffusion test; assay type: functional, organism-based
Enterococcus faecalis = test: Antimicrobial activity against Enterococcus faecalis ATCC 29212 assessed as zone of inhibition at 10 mg for 24 hrs at 37 degC by disk diffusion test; assay type: functional; conditions: ATCC 29212, 24 h, read-out: DIZ
Summary of the method: (§1)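 Agar well diffusion following NCCLS disc susceptibility guidance. Compounds were held as 1000 µg/mL stocks in DMSO. Broth cultures (18–24 h) were adjusted to 0.5 McFarland (1×10^8 cells/mL) and spread on Mueller Hinton agar. A 6 mm well was cut and filled with 30 µL compound. Plates were incubated 24 h at 37 °C, and the inhibition zone diameter was measured in mm.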

Bacillus cereus = test: Antimicrobial activity against Bacillus cereus ATCC 11778 assessed as zone of inhibition at 10 mg for 24 hrs at 30 degC by disk diffusion test; assay type: functional, organism-based
Summary of the method: (§2)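 Well diffusion on Mueller Hinton agar per NCCLS disc susceptibility tests. DMSO stocks were 1000 µg/mL. Bacterial broth cultures (18–24 h) were adjusted to 0.5 McFarland, about 1×10^8 cells/mL. A 6 mm well received 30 µL compound. Incubation was 24 h at 30 °C, and zone diameters were read in mm. B. thuringiensis was a fecal clinical isolate grown in nutrient broth.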

Bacillus subtilis = test: Antimicrobial activity against Bacillus subtilis ATCC 6633 assessed as zone of inhibition at 10 mg by disk diffusion test; assay type: functional, organism-based
Escherichia coli = test: Antimicrobial activity against Escherichia coli ATCC 25922 assessed as zone of inhibition at 10 mg for 24 hrs at 37 degC by disk diffusion test; assay type: functional, organism-based
Klebsiella pneumoniae = test: Antimicrobial activity against Klebsiella pneumoniae ATCC 13882 assessed as zone of inhibition at 10 mg for 24 hrs at 37 degC by disk diffusion test; assay type: functional, organism-based; summary of the method: as §1
Pseudomonas aeruginosa = test: Antimicrobial activity against Pseudomonas aeruginosa ATCC 35032 assessed as zone of inhibition at 10 mg for 24 hrs at 37 degC by disk diffusion test; assay type: functional, organism-based; summary of the method: as §1
Bacillus thuringiensis = test: Antimicrobial activity against Bacillus thuringiensis assessed as zone of inhibition at 10 mg for 24 hrs at 30 degC by disk diffusion test; assay type: functional, organism-based; summary of the method: as §2

SMILES: CC1(C)S[C@@H]2[C@H](NC(=O)[C@H](N)c3ccccc3)C(=O)N2[C@H]1C(=O)O [AMPICILLIN]
- diameter of the inhibition zone (DIZ) (Proteus vulgaris): inactive
- zone of inhibition at 10000 µg/disc (Enterococcus faecalis): 14 mm
- diameter of the inhibition zone (DIZ) (Bacillus cereus): inactive
- diameter of the inhibition zone (DIZ) (Bacillus subtilis): inactive
- diameter of the inhibition zone (DIZ) (Escherichia coli): inactive
- diameter of the inhibition zone (DIZ) (Klebsiella pneumoniae): inactive
- diameter of the inhibition zone (DIZ) (Pseudomonas aeruginosa): inactive
- diameter of the inhibition zone (DIZ) (Bacillus thuringiensis): inactive
